Screening data (PubChem)
CHT allo act: human CHT allosteric activation | B-score at 10 µM | CHT-expressing cells, membrane potential dye, choline EC20; stronger effect = higher value; LV-AA mutant CHT in HEK293 cells | AID 488977 | 0.49% of 310,000 active;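 active = initial fluorescence not abnormally high and integrated response B-score, plate-corrected, over 3 SD above library mean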
CHT block: inhibits the human high affinity choline transporter | Q9GZV3 | CHT-expressing cells, membrane potential dye, choline response; stronger effect = lower value | B-score at 10 µM | 0.86% of 310,000 active | AID 488975;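 active = B-score over 3 SD under the library average, and starting fluorescence ratio not unusually high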;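 note: choline stimulus applied at its EC90 after an EC20 pre-addition; B-score computed on integrated fluorescence ratio after choline addition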
proCasp3 act: activates human procaspase-3; P42574; recombinant procaspase-3 D3A, Ac-DEVD-pNA absorbance 405 nm; activation, % at 8.5 µM; 0.11% of 330,000 active; AID 463141;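 active = activation above the mean of all tested compounds plus 3 SD, cut at about 21% in these data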
Target sequence (P42574 whole entry D9A/D28A/D175A): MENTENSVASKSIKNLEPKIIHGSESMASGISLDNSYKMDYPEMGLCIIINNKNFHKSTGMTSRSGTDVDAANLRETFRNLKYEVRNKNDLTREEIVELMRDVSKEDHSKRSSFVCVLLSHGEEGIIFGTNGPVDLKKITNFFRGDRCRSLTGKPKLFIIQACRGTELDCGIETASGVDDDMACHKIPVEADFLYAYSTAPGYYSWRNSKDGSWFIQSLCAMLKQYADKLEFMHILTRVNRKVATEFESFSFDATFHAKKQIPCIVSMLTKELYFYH
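Assay system: Procaspase-3 D3A mutant, all three cleavage aspartates alanine. Buffer or medium: Zinc-free HEPES saline buffer with Triton X-100. Times: 1 h compound preincubation, 2 h substrate hydrolysis at 25 °C. Measured by: 405 nm absorbance of p-nitroaniline, reads at 0 and 120 min. Read-out basis: percent activation relative to control range. Replicates: singlicate.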
procasp7 counter: counter-screen: procaspase-7 (human) activation | recombinant procaspase-7, Ac-DEVD-pNA absorbance 405 nm; D23A/D198A/D206A triple mutant, cannot self-cleave; scale: DMSO 0, 5 µM enzyme 100 | activation, % at 8.5 µM | 0.093% of 330,000 active;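 active = percent activation above the screen-wide mean plus 3 SD, cut at about 25% in these data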
Target sequence (P55210 whole entry D23A/D198A/D206A): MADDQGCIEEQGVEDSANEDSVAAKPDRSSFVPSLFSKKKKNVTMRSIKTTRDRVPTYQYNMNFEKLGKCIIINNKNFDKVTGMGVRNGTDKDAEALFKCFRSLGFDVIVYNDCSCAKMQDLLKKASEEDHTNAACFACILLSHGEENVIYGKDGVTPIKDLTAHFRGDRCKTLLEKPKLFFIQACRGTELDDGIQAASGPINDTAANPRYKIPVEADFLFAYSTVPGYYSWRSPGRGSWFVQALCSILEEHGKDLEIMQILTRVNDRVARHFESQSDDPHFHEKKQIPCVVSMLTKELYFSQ
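Material: Procaspase-7 triple mutant (PC-7 D3A) | Quantity: 2 µM procaspase-7 mutant as dispensed | Reagent: DEVD-pNA substrate | Times: 1 h preincubation, 2 h reaction | Technique: 405 nm absorbance of p-nitroaniline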
CHT block conf: human CHT inhibition, confirmatory screen. AID 493221. 70% of 2,400 active. CHT activity remaining % of control (stronger effect = lower value), % at 10 µM. shares compounds with CHT block. CHT-expressing cells, choline membrane potential dye; LV-to-AA substituted CHT, HEK293 cells;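 active = choline transporter activity left, mean of duplicates at 10 µM, below buffer-only control mean minus 3 SD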;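 note: depolarization triggered by choline at its EC90 following an EC20 pre-addition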
HEK293 CHT ctr: CHT inhibitor counter-screen hit in parental HEK293 cells; 4% of 2,400 active; membrane potential dye, choline response; active = decrease or increase beyond buffer ±3SD; AID 493222; shares compounds with CHT block; membrane potential ratio readout (active if shifted either direction beyond buffer ±3SD; no single direction) at 10 µM;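 note: parental cells lack the transporter so any hit is non-specific; ratio is peak minus trough fluorescence over baseline after EC90 choline challenge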
A number is an active result; - = inactive; . = no result shown. Shown are actives, neighbours in structure and some others; about 1.3% of the full set was active somewhere.

SMILES	CHT allo act	CHT block	proCasp3 act	procasp7 counter	CHT block conf	HEK293 CHT ctr
CC(C)Cn1c(N)c(C(=O)COC(=O)C2Cc3ccccc3CN2S(C)(=O)=O)c(=O)n(C)c1=O (stereo not given)	.	.	-	-	.	.
CC(/C=C1\SC(=S)N(C(C(=O)O)c2ccccc2)C1=O)=C\c1ccccc1 (stereo not given)	-	-	-	-	46%	-
CCN(CC)CCNC(=O)c1cc([N+](=O)[O-])c(N(C)C)cc1OC	-	-	-	-	.	.
Fc1ccc(NC(=S)Nc2ccc(F)c(Cl)c2)cc1Cl	-	-6.1	-	-	36%	-
Cc1onc(-c2ccccc2Cl)c1C(=O)Nc1nnc(-c2cccc([N+](=O)[O-])c2)s1	-	-6.9	-	-	51%	-
O=C(NNc1cc(Cl)cc(Cl)c1)c1cccs1	-	-6.1	-	-	43%	-
CC1CCN(C(=O)CSCC(=O)Nc2nc(-c3cccs3)cs2)CC1	-	-5.3	-	-	-	-
Nn1c(Cc2ccccc2F)nnc1SCC(=O)Nc1cccc(S(=O)(=O)NC2=NCCCCC2)c1	-	-6.1	-	-	-	-
O=C(CNC(=O)c1ccc(Cl)cc1)OC1CCOC1=O (stereo not given)	-	-	-	-	.	.
COc1ccc(S(=O)(=O)N2CCN(CCc3ccccc3)CC2)c(OC)c1	-	-5.5	-	-	48%	-
O=C(Nc1ccc(S(=O)(=O)N2CCOCC2)cc1)c1ccc([N+](=O)[O-])cc1Cl	-	-7.4	-	-	31%	-
CCc1ccc(NC(=O)c2nc(S(=O)(=O)Cc3ccccc3)ncc2Cl)cc1	-	-	-	-	.	.
CC(C)NC[C@H](O)c1ccc(O)c(O)c1	-	-	-	-	39%	-
CCOc1ccc(CCNC(=O)COC(=O)c2oc3ccccc3c2COC)cc1OCC	.	.	-	-	.	.
CC(=O)Nc1ccc(OCCC[n+]2ccccc2)cc1	-	-	-	-	.	.
C#CCOCCOCCOCCNc1nc(N2CCN(C(=O)[C@H](CCCCN)n3cc([C@@H](N)CC(C)C)nn3)CC2)nc(N2CCN(C(=O)[C@H](Cc3ccc(O)cc3)n3cc([C@@H](N)CC(C)C)nn3)CC2)n1	-	-	-	-	.	.
O=C(O)c1cccc2c1/C(=N/Nc1ccc([N+](=O)[O-])cc1[N+](=O)[O-])c1ccccc1-2	-	-6.2	-	-	69%	-
CSc1nnc(-c2sccc2OCc2ccccc2)n1C	-	-7.3	-	-	55%	-9.6
CCCCn1c(N)c(N(CCOC)C(=O)COC(=O)CCOc2ccc(C)cc2)c(=O)[nH]c1=O	.	.	-	-	.	.
COc1ccc(S(=O)(=O)NC2CCCC2)cc1C(N)=O	-	-	.	.	.	.
CCn1c(=N)n(CC(=O)c2ccc(Cl)c(Cl)c2)c2ccccc21	-	-	-	-	.	.
O=c1[nH]c(=O)n(Cc2ccco2)c2c1C(C(F)(F)F)(C(F)(F)F)N=C(CCc1ccccc1)N2	-	-	-	-	.	.
N#C/C(=N/Nc1ccc(OC(F)(F)F)cc1)C(N)=S	-	-11	-	-	30%	-
CCCCC(=O)Nc1ccc(NCc2ccc(C)s2)cc1	-	-	-	-	.	.
CC1CC(=O)Nc2ccccc2N1C(=O)COc1cc(Cl)ccc1Cl (stereo not given)	.	.	-	-	.	.
SMILES	CHT allo act	CHT block	proCasp3 act	procasp7 counter	CHT block conf	HEK293 CHT ctr
CC1CCC(NC(=O)c2ccc(CS(=O)(=O)Cc3ccccc3F)o2)CC1 (stereo not given)	-	-5.4	-	-	41%	-
CCOc1ccc(C(=O)NC(C(=O)NCCc2ccc(OC(F)F)cc2)C(C)C)cc1 (stereo not given)	-	-	-	-	.	.
Cc1ccc(S(=O)(=O)NC(=O)Nc2cccc(S(=O)(=O)N(C)C)c2)cc1	.	.	-	-	.	.
COc1ccc(CCC(=O)OCC(=O)Nc2ccccc2)cc1	-	-	-	-	.	.
Cc1cc(C)cc(NC(=O)c2ccc(N3C(=O)C4CCCCC4C3=O)cc2)c1 (stereo not given)	-	-5.5	-	-	65%	-
CS(=O)(=O)C1=NSC2=NC(=O)/C(=C\c3ccc(OC(=O)c4ccco4)cc3)C(=N)N21	-	-	-	-	.	.
CCN(CC(=O)Nc1c(F)cccc1F)C(=O)CC1CCCCC1	.	.	-	-	.	.
CCCCn1c(N)c(N(Cc2ccccc2OC)C(=O)c2ccc([N+](=O)[O-])s2)c(=O)[nH]c1=O	-	-	-	-	.	.
O=C(N/N=C/c1cc(Br)ccc1O)c1ccncc1	-	-	-	-	.	.
CCOC(=O)c1ccccc1N/C=C/C(=O)c1cccs1	-	-8.5	-	-	41%	-
Cc1cc(C)c(NC(=O)c2ccc(CN3CCc4ccccc4C3)cc2)c(C)c1	-	-11.4	-	-	18.4%	-
O=C(CSc1n[nH]c(-c2ccccc2)n1)Nc1ncc(Br)cc1Br	-	-6.5	-	-	57%	-
C#CCOCCOCCOCCNc1nc(N2CCN(C(=O)CCCCCCCCCCNC(=O)[C@H](CCCCN)n3cc(C[C@@H](C)CC)nn3)CC2)nc(N2CCN(C(=O)CCCCCCCCCCNC(=O)[C@@H]([C@H](C)O)n3cc(C)nn3)CC2)n1	-	-	-	-	.	.
CC1(C)c2cc(Cl)ccc2-n2c1cc(O)c(-c1ccccc1)c2=O	-	-6	-	-	44%	-
Cc1ccc(C(=O)C(C)OC(=O)CCN=C2NS(=O)(=O)c3ccccc32)cc1 (stereo not given)	-	-	-	-	.	.
CCCNC(=O)c1onc(CSc2ccncc2)c1C(=O)NCCC	-	-	-	-	.	.
Cc1cc(C)c(S(=O)(=O)/N=C2\C=C(Nc3ccc(C(=O)O)cc3)C(=O)c3ccccc32)c(C)c1	-	-5.6	-	-	25%	-
O=C(NCc1cn2ccsc2n1)c1cccs1	-	-5.1	-	-	-	-
Cc1ccc2c(c1)N(CC(=O)NC1CCC(C)CC1)C(=O)CO2 (stereo not given)	-	-5.9	-	-	-	-
Cc1cc(/C=N/NC(=O)c2c(Br)cnn2C)c(C)n1-c1cccc(Br)c1	-	-	-	-	.	.
COc1ccc(-c2nc(C=O)cs2)cc1	-	-5.5	-	-	23%	-
CCn1c(COc2ccccc2)nc2ccccc21	-	-	-	-	.	.
